Results from ChEMBL document CHEMBL1134475, “3-(4-Fluoropiperidin-3-yl)-2-phenylindoles as high affinity, selective, and orally bioavailable h5-HT(2A) receptor antagonists” (J Med Chem, 2001).

Columns and labels:
[1] = biological target: T1, 5-hydroxytryptamine receptor 2C (Homo sapiens, UniProt P28335); experiment: Ability to displace [3H]mesulergine binding to human 5-hydroxytryptamine 2C receptor stably expressed in CHO cells; type: cell-based
T1 sequence (P28335 whole entry): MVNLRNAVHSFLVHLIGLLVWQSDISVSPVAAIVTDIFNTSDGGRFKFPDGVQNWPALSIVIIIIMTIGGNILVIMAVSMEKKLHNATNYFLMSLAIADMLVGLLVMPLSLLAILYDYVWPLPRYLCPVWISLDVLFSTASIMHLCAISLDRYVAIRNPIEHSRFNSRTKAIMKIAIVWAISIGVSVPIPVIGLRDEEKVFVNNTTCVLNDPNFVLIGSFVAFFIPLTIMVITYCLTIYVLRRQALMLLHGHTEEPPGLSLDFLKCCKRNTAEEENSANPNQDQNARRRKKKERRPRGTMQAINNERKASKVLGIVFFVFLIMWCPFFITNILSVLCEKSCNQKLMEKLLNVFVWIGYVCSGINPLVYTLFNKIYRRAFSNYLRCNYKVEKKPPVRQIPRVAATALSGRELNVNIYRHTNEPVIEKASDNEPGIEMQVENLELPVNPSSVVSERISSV

[2] = biological target: 5-hydroxytryptamine receptor 2A (Homo sapiens, UniProt P28223); experiment: Ability to displace [3H]ketanserin binding to human 5-hydroxytryptamine 2A receptor stably expressed in CHO cells; type: cell-based
Outline: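 Membranes from CHO cells stably expressing human 5-HT2A, homogenized in 50 mM Tris-HCl pH 7.5, at 2 mg wet weight/mL. Ki from nonlinear least-squares regression, geometric mean of at least three determinations.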

D(2) dopamine receptor = D(2) dopamine receptor (Homo sapiens, UniProt P14416); experiment: Ability to displace [3H]spiperone binding to CHO cells stably expressing dopamine receptor D2; type: cell-based
[3] = biological target: T2, Adrenergic receptor alpha-1 (Rattus norvegicus, UniProt P15823+P23944+P43140); experiment: Ability to displace [3H]-prazosin binding to rat cortical membranes expressing Alpha-1 adrenergic receptors
T2 sequence (P15823 whole entry): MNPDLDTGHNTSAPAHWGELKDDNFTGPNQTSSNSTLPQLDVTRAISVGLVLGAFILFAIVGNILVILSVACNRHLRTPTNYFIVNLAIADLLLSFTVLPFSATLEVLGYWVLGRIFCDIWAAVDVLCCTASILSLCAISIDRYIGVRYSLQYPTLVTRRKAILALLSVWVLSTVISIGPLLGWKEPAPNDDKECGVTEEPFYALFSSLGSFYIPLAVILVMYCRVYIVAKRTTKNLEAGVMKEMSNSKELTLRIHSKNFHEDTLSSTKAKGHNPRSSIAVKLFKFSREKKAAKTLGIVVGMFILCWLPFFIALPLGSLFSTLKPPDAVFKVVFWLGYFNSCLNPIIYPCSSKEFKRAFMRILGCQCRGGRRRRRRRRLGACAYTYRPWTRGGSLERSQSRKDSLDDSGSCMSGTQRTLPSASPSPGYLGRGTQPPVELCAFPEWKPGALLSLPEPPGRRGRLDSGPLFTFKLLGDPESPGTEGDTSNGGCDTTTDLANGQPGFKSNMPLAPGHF
T2 sequence (P23944 whole entry): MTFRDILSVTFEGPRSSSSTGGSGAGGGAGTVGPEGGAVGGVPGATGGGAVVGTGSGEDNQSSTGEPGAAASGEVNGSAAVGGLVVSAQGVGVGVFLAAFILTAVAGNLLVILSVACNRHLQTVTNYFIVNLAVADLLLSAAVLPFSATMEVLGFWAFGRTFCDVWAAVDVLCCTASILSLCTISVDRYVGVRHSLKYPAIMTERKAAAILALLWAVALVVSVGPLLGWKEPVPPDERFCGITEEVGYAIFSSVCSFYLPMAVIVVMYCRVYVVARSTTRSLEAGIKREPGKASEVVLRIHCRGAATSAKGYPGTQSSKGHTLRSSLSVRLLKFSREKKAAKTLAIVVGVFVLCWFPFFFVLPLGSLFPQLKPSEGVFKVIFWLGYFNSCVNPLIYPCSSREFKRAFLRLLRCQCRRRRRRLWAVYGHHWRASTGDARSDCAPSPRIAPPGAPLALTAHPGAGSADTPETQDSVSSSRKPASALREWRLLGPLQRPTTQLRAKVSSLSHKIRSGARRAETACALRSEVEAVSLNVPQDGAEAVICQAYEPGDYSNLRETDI
T2 sequence (P43140 whole entry): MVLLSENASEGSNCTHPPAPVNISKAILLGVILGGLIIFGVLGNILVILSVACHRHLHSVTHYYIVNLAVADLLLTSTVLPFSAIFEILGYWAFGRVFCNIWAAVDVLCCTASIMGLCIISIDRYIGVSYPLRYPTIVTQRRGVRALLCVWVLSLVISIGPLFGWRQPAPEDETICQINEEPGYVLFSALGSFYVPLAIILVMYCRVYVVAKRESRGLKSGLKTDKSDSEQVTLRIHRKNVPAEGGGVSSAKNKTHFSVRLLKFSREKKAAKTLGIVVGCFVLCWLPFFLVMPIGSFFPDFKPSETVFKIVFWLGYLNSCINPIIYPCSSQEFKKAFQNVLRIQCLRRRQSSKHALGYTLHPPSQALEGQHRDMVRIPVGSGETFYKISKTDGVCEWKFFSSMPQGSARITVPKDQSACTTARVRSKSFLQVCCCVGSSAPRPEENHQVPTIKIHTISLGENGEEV

[4] = biological target: Voltage-gated inwardly rectifying potassium channel KCNH2 (Homo sapiens, UniProt Q12809); experiment: Displacement of [3H]dofetilide from HEK cells expressing hERG voltage dependent IKr potassium channel Kv11.1
[5] = Maximum blood concentration after oral dosing at 2 mg/kg in rat; type: ADME, organism-based; parameters: dose 2 mg/kg, route oral
Outline: (§1)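 Male Sprague-Dawley rats (~300 g) gavaged at 2 mg/kg (5 mL/kg of 0.5% methocel A4C suspension), five rats; one rat culled per time point up to 4 h for blood. Samples get internal standard and are extracted into ethyl acetate, then LC-MS single ion recording.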

[6] = Area under the concentration-time curve for 0-4 hr after 2 mg/kg po in rat; type: ADME, organism-based; parameters: time < 4 hr, dose 2 mg/kg, route oral; conditions: in vivo; outline: as §1
[7] = Bioavailability in rat (dose 0.5-2 mg/kg i.v. and p.o.); type: ADME, organism-based; conditions: in vivo, po
Outline: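 Male Sprague-Dawley rats (~300 g), jugular-cannulated, three per route. Dosing by i.v. tail-vein bolus and oral gavage, each in a suitable vehicle. Serial jugular blood samples taken; plasma extracted with ethyl acetate against an internal standard. Analysis by LC-MS with single ion recording. F from model-independent parameters.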

[8] = Bioavailability in dog (dose 0.5-2 mg/kg i.v. and p.o.); type: ADME, organism-based, Canis lupus familiaris; conditions: in vivo, po
Outline: (§2)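 Female Beagle dogs (10-12 kg), three per route; i.v. cephalic-vein bolus (1 mL/kg PEG 300/water) and oral gavage (5 mL/kg of 0.5% methocel A4C suspension), 0.5-2 mg/kg. Serial blood to 24 h; plasma extracted with ethyl acetate, LC-MS. Model-independent bioavailability and terminal half-life after i.v. dosing.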

[9] = Terminal half-life following iv dosing in rat; type: ADME, organism-based; conditions: in vivo
[10] = Terminal half-life following iv dosing in dog; type: ADME, organism-based, Canis lupus familiaris; conditions: in vivo; outline: as §2
[11] = Terminal half-life following iv dosing in dog, measured over 48 hr; type: ADME, organism-based, Canis lupus familiaris; conditions: in vivo
[12] = Terminal half-life following iv dosing in rat, measured over 48 hr; type: ADME, organism-based; conditions: in vivo

Voltage-gated inwardly rectifying potassium channel KCNH2, sequence (Q12809 whole entry): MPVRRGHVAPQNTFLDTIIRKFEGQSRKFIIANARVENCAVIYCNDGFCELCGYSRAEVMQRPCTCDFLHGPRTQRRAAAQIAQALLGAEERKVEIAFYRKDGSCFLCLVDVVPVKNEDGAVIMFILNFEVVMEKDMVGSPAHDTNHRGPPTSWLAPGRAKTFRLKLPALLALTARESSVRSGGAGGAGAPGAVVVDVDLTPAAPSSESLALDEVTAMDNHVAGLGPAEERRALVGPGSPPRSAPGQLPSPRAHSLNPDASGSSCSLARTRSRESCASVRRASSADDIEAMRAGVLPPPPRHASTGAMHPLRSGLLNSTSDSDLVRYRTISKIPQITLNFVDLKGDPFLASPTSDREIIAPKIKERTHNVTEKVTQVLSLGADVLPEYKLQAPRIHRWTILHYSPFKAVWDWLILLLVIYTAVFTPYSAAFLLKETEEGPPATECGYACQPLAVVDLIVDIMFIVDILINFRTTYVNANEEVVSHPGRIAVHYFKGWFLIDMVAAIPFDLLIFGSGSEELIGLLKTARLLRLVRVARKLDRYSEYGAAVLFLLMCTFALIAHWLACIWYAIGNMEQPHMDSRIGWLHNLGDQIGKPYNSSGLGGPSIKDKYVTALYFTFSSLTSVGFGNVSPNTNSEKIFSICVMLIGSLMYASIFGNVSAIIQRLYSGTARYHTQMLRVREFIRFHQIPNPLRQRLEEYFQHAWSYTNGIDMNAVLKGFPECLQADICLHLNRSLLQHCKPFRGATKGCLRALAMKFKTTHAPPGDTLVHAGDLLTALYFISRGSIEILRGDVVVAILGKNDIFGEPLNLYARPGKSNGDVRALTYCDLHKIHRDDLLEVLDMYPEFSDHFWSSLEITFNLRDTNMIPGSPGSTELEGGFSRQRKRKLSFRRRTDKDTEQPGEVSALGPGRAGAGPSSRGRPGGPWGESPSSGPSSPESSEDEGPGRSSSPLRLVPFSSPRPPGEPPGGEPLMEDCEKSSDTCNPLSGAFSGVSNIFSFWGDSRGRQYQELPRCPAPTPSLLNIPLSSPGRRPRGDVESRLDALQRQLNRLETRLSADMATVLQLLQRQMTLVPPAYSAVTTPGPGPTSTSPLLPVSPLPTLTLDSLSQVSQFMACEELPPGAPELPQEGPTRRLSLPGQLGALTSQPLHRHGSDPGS
D(2) dopamine receptor, sequence (P14416 whole entry): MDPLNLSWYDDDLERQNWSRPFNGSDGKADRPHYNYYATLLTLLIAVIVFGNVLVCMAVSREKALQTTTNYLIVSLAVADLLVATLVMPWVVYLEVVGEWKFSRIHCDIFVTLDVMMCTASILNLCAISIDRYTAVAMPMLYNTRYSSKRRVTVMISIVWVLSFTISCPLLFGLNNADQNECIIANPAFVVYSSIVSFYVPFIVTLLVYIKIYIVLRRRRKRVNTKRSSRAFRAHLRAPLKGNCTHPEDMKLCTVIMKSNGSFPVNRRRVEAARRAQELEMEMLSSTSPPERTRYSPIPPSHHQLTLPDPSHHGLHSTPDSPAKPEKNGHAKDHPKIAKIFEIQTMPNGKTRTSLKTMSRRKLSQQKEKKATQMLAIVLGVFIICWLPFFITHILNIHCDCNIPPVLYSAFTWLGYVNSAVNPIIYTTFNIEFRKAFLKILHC
5-hydroxytryptamine receptor 2A, sequence (P28223 whole entry): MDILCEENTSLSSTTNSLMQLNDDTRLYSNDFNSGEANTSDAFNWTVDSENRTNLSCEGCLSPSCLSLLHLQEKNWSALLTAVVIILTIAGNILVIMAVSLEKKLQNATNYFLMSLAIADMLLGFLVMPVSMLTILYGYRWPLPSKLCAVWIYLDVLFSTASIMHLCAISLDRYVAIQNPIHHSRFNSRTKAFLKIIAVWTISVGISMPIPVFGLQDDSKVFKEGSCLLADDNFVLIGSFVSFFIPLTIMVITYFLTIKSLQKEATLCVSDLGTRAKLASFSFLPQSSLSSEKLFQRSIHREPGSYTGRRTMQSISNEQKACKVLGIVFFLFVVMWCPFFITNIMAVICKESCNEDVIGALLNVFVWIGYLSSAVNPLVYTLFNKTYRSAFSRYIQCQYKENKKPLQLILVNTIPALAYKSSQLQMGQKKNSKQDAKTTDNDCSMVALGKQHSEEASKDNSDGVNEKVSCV

## c1ccc(CN2CCCC(c3c(-c4ccccc4)[nH]c4ccccc34)C2)cc1 (stereo unspecified)
[1]
  Ki: 2000 nM
[2]
  Ki: 20 nM
D(2) dopamine receptor
  Ki: 1600 nM
[3]
  Ki: 47 nM

## Fc1ccc2c([C@@H]3CNCC[C@H]3F)c(-c3cccc4ccccc34)[nH]c2c1
[4]
  Ki: 110 nM
[2]
  Ki: 0.34 nM
D(2) dopamine receptor
  Ki: 1400 nM
[3]
  Ki: 8.5 nM

## F[C@@H]1CCNC[C@H]1c1c(-c2ccccc2)[nH]c2ccc(Cl)cc12
[2]
  Ki: 10.2 nM
D(2) dopamine receptor
  Ki: > 1600 nM
[3]
  Ki: 40 nM

## Fc1ccc2c([C@@H]3CNCC[C@H]3F)c(-c3ccc4ccccc4c3)[nH]c2c1
[4]
  Ki: 500 nM
[2]
  Ki: 0.23 nM
D(2) dopamine receptor
  Ki: 500 nM
[3]
  Ki: 2.1 nM

## Fc1ccc2c([C@@H]3CNCC[C@H]3F)c(-c3ccsc3)[nH]c2c1
[4]
  Ki: 1500 nM
[1]
  Ki: 50 nM
[2]
  Ki: 0.11 nM
D(2) dopamine receptor
  Ki: 1600 nM
[3]
  Ki: 2.8 nM

## O=C(Nc1ccccc1)c1[nH]c2cc(F)ccc2c1[C@@H]1CNCC[C@H]1F
[5]
  Cmax: 3 ng/mL
[1]
  Ki: 48 nM
[2]
  Ki: 0.09 nM
[6]
  AUC(0-t) at 4 h: 8 ng·h/mL
D(2) dopamine receptor
  Ki: > 1600 nM
[3]
  Ki: 3.9 nM

## F[C@@H]1CCNC[C@H]1c1c(-c2ccccc2)[nH]c2ccccc12
[7]
  bioavailability: 18%
[1]
  Ki: 19 nM
[8]
  bioavailability: 37%
[2]
  Ki: 0.43 nM
[9]
  half-life: 1.4 h
[10]
  half-life: 7.4 h
D(2) dopamine receptor
  Ki: > 1700 nM
[3]
  Ki: 25 nM

## Fc1ccc2[nH]c(-c3ccccc3)c([C@@H]3CNCC[C@H]3F)c2c1
[4]
  Ki: > 7000 nM
[1]
  Ki: 500 nM
[2]
  Ki: 4 nM
D(2) dopamine receptor
  Ki: > 1600 nM
[3]
  Ki: 210 nM

## F[C@@H]1CCNC[C@H]1c1c(-c2ccccc2)[nH]c2cc(Cl)ccc12
[2]
  Ki: 2.3 nM
D(2) dopamine receptor
  Ki: > 1600 nM
[3]
  Ki: 16 nM

## Fc1cccc2c([C@@H]3CNCC[C@H]3F)c(-c3ccccc3)[nH]c12
[1]
  Ki: 132 nM
[2]
  Ki: 0.46 nM
D(2) dopamine receptor
  Ki: > 1600 nM
[3]
  Ki: 27 nM

## Fc1ccc2c([C@@H]3CNCC[C@H]3F)c(-c3ccccc3)[nH]c2c1
[11]
  half-life: 6.4 h
[12]
  half-life: 12 h

## COC(=O)c1[nH]c2cc(F)ccc2c1[C@@H]1CNCC[C@H]1F
[1]
  Ki: > 2000 nM
[2]
  Ki: 10.4 nM
D(2) dopamine receptor
  Ki: > 1600 nM
[3]
  Ki: 7.3 nM

## Fc1ccc2c([C@@H]3CNCC[C@H]3F)c(C3CCCCC3)[nH]c2c1
[1]
  Ki: 5 nM
[2]
  Ki: 0.25 nM
D(2) dopamine receptor
  Ki: > 1600 nM
[3]
  Ki: 21 nM

## Fc1ccc(-c2[nH]c3cc(F)ccc3c2[C@@H]2CNCC[C@H]2F)cc1
[4]
  Ki: 1600 nM
[5]
  Cmax: 149 ng/mL
[1]
  Ki: 19 nM
[2]
  Ki: 0.12 nM
[6]
  AUC(0-t) at 4 h: 350 ng·h/mL
D(2) dopamine receptor
  Ki: 900 nM
[3]
  Ki: 2.9 nM

## F[C@@H]1CCNC[C@H]1c1c(-c2ccccc2)[nH]c2c(Cl)cccc12
[1]
  Ki: 154 nM
[2]
  Ki: 0.69 nM
D(2) dopamine receptor
  Ki: > 1600 nM
[3]
  Ki: 6.7 nM

## Fc1ccc2c([C@@H]3CNCC[C@H]3F)c(-c3cccnc3)[nH]c2c1
[1]
  Ki: 85 nM
[2]
  Ki: 0.35 nM
D(2) dopamine receptor
  Ki: > 1600 nM
[3]
  Ki: 7.3 nM
